ChEMBL document CHEMBL4350961, “Discovery of Pyrrolo[3,2- d]pyrimidin-4-one Derivatives as a New Class of Potent and Cell-Active Inhibitors of P300/CBP-Associated Factor Bromodomain” (J Med Chem, 2019)
Active and inactive are the calls of the source.

Experiments:
Homo sapiens = species: Homo sapiens; assay: Inhibition of recombinant full-length human JNK2alpha2 S51N mutant at 10 uM using ATF2 as substrate measured after 40 mins in presence of [gamma33P]ATP by scintillation counting method
[1] = target: Dual specificity mitogen-activated protein kinase kinase 3 (Homo sapiens) (UniProt P46734); assay: Inhibition of human MKK3 at 10 uM by radiometric method
How it was run: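 Kinase panel of 422 kinases screened by Eurofins KinaseProfiler at a single test-compound concentration of 10 µM.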

Mus musculus = species: Mus musculus; assay: Inhibition of recombinant full-length mouse PI3K p110alpha/p85alpha H1047R mutant at 10 uM using phosphatidylinositol-4, 5-bisphosphate as substrate measured after 40 mins by HTRF assay
[2] = target: Calcium/calmodulin-dependent protein kinase type 1D (Homo sapiens) (UniProt Q8IU85); assay: Inhibition of recombinant full-length human CaMK1delta at 10 uM using calmodulin as substrate measured after 40 mins in presence of [gamma33P]ATP by scintillation counting method
Chain of Calcium/calmodulin-dependent protein kinase type 1D (Homo sapiens) (Q8IU85 whole entry, looked up): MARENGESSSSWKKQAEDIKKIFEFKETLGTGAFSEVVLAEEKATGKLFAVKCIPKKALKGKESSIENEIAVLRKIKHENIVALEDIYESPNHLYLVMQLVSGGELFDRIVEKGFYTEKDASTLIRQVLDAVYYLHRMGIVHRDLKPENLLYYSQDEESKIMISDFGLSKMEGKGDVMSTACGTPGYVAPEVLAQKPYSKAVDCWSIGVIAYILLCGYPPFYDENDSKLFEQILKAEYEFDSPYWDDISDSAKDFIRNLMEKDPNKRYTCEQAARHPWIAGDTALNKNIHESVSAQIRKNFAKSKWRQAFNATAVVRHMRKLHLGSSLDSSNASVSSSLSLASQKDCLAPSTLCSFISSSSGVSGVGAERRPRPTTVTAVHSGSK

[3] = target: Serine/threonine-protein kinase Chk2 (Homo sapiens) (UniProt O96017); assay: Inhibition of recombinant human CHK2 (5 to end residues) at 10 uM using KKKVSRSGLYRSPSMPENLNRPR as substrate measured after 40 mins in presence of [gamma33P]ATP by scintillation counting method
[4] = target: Myosin light chain kinase, smooth muscle (Homo sapiens) (UniProt Q15746); assay: Inhibition of recombinant human MLCK (1425 to 1771 residues) at 10 uM using […] as substrate measured after 40 mins in presence of [gamma33P]ATP by scintillation counting method
[5] = target: Serine-protein kinase ATM (Homo sapiens) (UniProt Q13315); assay: Inhibition of recombinant full-length human ATM at 10 uM using GST-cMyc-p53 as substrate measured after 40 mins by ELISA
[6] = target: Mitogen-activated protein kinase kinase kinase kinase 3 (Homo sapiens) (UniProt Q8IVH8); assay: Inhibition of recombinant human MAP4K3 (1 to 291 residues) at 10 uM using RLGRDKYKTLRQIRQ as substrate measured after 40 mins in presence of [gamma33P]ATP by scintillation counting method
Chain of Mitogen-activated protein kinase kinase kinase kinase 3 (Homo sapiens) (Q8IVH8 whole entry, the tested form may be a part): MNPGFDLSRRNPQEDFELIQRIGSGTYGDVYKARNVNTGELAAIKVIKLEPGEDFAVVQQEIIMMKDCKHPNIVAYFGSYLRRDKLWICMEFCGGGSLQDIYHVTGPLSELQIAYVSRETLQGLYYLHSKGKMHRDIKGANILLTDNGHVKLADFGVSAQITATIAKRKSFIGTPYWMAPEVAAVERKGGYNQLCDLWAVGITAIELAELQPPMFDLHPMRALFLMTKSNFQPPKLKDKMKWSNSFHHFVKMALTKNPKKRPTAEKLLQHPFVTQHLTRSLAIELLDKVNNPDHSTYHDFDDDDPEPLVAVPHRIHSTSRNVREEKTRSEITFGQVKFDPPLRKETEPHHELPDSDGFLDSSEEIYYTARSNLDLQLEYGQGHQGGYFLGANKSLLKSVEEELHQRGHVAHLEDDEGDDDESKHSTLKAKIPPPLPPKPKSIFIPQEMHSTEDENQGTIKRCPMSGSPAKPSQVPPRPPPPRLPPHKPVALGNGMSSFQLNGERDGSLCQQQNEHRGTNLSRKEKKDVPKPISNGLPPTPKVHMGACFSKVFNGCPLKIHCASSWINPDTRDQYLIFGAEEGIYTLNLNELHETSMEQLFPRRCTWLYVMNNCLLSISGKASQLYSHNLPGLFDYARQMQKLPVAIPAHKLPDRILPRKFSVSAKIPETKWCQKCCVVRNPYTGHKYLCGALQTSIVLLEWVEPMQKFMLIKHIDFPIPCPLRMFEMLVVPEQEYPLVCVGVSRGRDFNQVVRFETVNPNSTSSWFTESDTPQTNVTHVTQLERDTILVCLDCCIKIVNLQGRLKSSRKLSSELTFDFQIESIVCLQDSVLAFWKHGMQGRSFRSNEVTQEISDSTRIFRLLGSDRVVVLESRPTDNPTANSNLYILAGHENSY

[7] = target: Calcium/calmodulin-dependent protein kinase type II subunit delta (Homo sapiens) (UniProt Q13557); assay: Inhibition of recombinant full-length human CaMK2delta at 10 uM using calmodulin as substrate measured after 40 mins in presence of [gamma33P]ATP by scintillation counting method
[8] = target: Phosphatidylinositol 4-phosphate 5-kinase type-1 gamma (Homo sapiens) (UniProt O60331); assay: Inhibition of recombinant full-length human PIP5K1gamma at 10 uM using phosphatidylinositol 4-phosphate as substrate measured after 40 mins by HTRF assay
Chain of Phosphatidylinositol 4-phosphate 5-kinase type-1 gamma (Homo sapiens) (O60331 whole entry): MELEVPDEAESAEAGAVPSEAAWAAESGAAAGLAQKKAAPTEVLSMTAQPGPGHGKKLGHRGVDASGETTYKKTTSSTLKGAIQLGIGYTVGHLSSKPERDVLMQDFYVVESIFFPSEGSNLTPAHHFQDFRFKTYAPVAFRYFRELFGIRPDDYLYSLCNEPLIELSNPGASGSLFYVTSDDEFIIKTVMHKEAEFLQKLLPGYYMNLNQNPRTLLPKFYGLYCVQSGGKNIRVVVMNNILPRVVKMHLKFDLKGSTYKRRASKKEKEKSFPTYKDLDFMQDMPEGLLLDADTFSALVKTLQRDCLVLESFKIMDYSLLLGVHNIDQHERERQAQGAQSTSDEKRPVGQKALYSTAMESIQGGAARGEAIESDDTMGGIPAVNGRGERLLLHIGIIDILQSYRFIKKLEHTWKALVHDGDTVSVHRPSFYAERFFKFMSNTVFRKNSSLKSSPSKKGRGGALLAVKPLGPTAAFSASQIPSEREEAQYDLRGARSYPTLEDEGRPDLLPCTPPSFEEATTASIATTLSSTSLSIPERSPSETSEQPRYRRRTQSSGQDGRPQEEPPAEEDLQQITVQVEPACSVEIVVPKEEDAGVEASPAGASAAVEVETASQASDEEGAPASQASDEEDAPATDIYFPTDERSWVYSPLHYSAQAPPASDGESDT

[9] = system: Serine/threonine-protein kinase Nek4 (Homo sapiens), P51957 [P225A]; assay: Inhibition of recombinant full-length human NEK4 P225A mutant at 10 uM using myelin basic protein as substrate measured after 40 mins in presence of [gamma33P]ATP by scintillation counting method
[10] = target: Serine/threonine-protein kinase 32A (Homo sapiens) (UniProt Q8WU08); assay: Inhibition of recombinant full-length human STK32A at 10 uM using casein as substrate measured after 120 mins in presence of [gamma33P]ATP by scintillation counting method
[11] = target: Dual specificity tyrosine-phosphorylation-regulated kinase 2 (Homo sapiens) (UniProt Q92630); assay: Inhibition of recombinant full-length human DYRK2 at 10 uM using casein as substrate measured after 40 mins in presence of [gamma33P]ATP by scintillation counting method
[12] = target: Ribosomal protein S6 kinase alpha-2 (Homo sapiens) (UniProt Q15349); assay: Inhibition of recombinant full-length human Rsk3 at 10 uM using KKKNRTLSVA as substrate measured after 40 mins in presence of [gamma33P]ATP by scintillation counting method
[13] = system: Serine/threonine-protein kinase B-raf (Homo sapiens), P15056 [V600E]; assay: Inhibition of recombinant human BRAF V599E mutant (416 to end residues) at 10 uM using myelin basic protein as substrate measured after 40 mins in presence of [gamma33P]ATP by scintillation counting method
Chain of Serine/threonine-protein kinase B-raf (Homo sapiens), P15056 [V600E] (P15056 whole entry V600E): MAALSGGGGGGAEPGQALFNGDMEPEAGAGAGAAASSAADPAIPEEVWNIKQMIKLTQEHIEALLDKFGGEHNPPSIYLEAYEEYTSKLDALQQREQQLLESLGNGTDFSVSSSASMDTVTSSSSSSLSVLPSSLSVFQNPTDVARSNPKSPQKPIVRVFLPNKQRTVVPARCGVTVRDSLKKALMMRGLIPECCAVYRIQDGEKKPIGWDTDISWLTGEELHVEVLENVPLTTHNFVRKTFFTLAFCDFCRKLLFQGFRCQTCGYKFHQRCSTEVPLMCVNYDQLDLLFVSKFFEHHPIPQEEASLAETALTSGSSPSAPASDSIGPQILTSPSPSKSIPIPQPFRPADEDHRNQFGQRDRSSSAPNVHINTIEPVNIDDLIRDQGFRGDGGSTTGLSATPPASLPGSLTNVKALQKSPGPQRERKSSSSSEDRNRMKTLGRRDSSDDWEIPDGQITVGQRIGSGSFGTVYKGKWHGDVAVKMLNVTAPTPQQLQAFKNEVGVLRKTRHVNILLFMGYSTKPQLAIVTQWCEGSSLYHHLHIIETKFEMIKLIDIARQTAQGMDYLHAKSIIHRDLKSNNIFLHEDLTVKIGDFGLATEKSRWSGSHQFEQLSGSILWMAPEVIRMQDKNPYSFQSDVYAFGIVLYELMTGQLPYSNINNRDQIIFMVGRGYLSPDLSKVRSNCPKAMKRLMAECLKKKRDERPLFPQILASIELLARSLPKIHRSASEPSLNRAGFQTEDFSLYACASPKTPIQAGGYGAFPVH

[14] = target: Homeodomain-interacting protein kinase 4 (Homo sapiens) (UniProt Q8NE63); assay: Inhibition of recombinant full-length human HIPK4 at 10 uM using RRRFRPASPLRGPPK as substrate measured after 40 mins in presence of [gamma33P]ATP by scintillation counting method
[15] = target: Transcription initiation factor TFIID subunit 1-like (Homo sapiens) (UniProt Q8IZX4); assay: Binding affinity to human partial length TAF1L bromodomain 2 (Q1523 to D1654 residues) expressed in bacterial expression system at 1 uM by BROMOscan assay
Chain of Transcription initiation factor TFIID subunit 1-like (Homo sapiens) (Q8IZX4 whole entry, the tested form may be a part): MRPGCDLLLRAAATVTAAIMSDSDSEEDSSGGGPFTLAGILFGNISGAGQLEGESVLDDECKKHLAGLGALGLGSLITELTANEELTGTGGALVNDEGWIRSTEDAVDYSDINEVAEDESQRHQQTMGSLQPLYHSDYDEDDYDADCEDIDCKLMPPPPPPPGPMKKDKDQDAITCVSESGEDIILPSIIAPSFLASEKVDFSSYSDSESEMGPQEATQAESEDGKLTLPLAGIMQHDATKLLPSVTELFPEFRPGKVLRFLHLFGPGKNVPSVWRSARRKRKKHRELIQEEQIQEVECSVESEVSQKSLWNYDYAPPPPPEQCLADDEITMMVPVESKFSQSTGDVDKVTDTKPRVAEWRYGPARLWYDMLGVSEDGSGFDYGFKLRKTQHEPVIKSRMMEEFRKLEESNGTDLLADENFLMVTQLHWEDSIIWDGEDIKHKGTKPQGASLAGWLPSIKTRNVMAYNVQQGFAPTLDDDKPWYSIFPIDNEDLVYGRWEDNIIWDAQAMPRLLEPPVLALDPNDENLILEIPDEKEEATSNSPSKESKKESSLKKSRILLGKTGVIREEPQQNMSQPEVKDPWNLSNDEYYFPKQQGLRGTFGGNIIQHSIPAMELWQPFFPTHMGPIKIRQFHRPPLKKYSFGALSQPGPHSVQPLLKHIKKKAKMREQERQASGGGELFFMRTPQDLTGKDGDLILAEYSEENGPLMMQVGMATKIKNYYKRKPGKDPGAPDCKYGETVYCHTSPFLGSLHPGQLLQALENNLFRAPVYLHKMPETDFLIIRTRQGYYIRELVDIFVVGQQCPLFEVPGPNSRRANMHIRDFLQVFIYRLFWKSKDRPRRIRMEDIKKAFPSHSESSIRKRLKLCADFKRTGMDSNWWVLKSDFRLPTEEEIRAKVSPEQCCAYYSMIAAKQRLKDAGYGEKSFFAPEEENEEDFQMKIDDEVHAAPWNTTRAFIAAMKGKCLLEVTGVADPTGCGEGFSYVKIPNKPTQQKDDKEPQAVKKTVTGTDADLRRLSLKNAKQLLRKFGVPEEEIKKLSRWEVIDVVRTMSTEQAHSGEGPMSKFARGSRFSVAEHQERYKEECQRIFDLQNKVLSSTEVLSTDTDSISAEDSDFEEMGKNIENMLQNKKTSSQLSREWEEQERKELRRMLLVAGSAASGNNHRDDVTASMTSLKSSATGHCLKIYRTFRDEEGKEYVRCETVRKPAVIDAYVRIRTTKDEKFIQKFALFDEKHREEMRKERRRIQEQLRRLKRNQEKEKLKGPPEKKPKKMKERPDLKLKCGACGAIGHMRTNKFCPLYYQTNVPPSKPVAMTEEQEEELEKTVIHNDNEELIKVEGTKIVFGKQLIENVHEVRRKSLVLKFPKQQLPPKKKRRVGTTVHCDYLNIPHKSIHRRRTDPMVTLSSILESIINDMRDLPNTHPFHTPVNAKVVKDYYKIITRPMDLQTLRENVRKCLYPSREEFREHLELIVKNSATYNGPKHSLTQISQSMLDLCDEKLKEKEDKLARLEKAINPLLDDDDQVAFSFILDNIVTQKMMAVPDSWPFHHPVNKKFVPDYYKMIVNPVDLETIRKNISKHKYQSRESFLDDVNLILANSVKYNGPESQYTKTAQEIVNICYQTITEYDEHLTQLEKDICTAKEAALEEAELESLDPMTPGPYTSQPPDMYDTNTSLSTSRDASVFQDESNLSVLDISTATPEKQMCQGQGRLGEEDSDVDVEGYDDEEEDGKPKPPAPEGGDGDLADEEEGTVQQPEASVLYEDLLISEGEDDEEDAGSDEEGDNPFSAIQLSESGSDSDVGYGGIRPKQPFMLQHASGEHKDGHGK
How it was run: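 BROMOscan bromodomain cross-screen run by an outside service, compound at 1 µM against 32 recombinant bromodomains. Binding given as percent of control.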

[16] = target: Insulin receptor (Homo sapiens) (UniProt P06213); assay: Inhibition of recombinant human activated IR (1005 to 1310 residues) at 10 uM using KKKSPGEYVNIEFG as substrate measured after 40 mins in presence of [gamma33P]ATP by scintillation counting method
[17] = target: CDK12/Cyclin K (Homo sapiens) (UniProt O75909+Q9NYV4); assay: Inhibition of recombinant full length human CDK12/cyclinK at 10 uM using RSRSRSRSRSRSRSR as substrate measured after 120 mins in presence of [gamma33P]ATP by scintillation counting method; type: protein-complex assay
[18] = target: Serine/threonine-protein kinase VRK1 (Homo sapiens) (UniProt Q99986); assay: Inhibition of human VRK1 at 10 uM by radiometric method
[19] = target: Tyrosine-protein kinase JAK2 (Homo sapiens) (UniProt O60674); assay: Inhibition of recombinant human JAK2 (808 to end residues) at 10 uM using KTFCGTPEYLAPEVRREPRILSEEEQEMFRDFDYIADWC as substrate measured after 40 mins in presence of [gamma33P]ATP by scintillation counting method
[20] = target: Serine/threonine-protein kinase 17A (Homo sapiens) (UniProt Q9UEE5); assay: Inhibition of recombinant full-length human DRAK1 at 10 uM using KKLNRTLSFAEPG as substrate measured after 40 mins in presence of [gamma33P]ATP by scintillation counting method
Chain of Serine/threonine-protein kinase 17A (Homo sapiens) (Q9UEE5 whole entry): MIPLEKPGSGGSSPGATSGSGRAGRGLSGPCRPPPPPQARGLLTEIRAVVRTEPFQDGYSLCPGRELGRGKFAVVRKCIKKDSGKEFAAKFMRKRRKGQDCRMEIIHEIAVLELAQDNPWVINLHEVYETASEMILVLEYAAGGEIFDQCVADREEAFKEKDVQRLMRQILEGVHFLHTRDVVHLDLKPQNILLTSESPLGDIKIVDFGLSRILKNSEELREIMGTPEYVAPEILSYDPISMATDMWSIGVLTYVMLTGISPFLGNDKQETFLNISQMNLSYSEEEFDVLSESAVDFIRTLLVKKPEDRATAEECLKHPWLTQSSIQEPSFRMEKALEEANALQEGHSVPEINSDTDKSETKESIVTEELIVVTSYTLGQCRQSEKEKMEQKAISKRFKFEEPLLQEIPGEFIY

[21] = system: Tyrosine-protein kinase ABL1 (Homo sapiens), P00519 [Q252H]; assay: Inhibition of recombinant human ABL Q252H mutant (27 to end residues) at 10 uM using EAIYAAPFAKKK as substrate measured after 40 mins in presence of [gamma33P]ATP by scintillation counting method
[22] = target: Mitogen-activated protein kinase kinase kinase kinase 4 (Homo sapiens) (UniProt O95819); assay: Inhibition of recombinant human MAP4K4 (1 to 328 residues) at 10 uM using RLGRDKYKTLRQIRQ as substrate measured after 40 mins in presence of [gamma33P]ATP by scintillation counting method

CN1C[C@H](Nc2nc3cc[nH]c3c(=O)n2C)C[C@H](c2ccc3c(c2)OCCO3)C1
inactive: inhibition (Homo sapiens) | inhibition [1] | inhibition (Mus musculus) | inhibition [2] | inhibition [3] | inhibition [4] | inhibition [5] | inhibition [6] | inhibition [7] | inhibition [8] | inhibition [9] | inhibition [10] | inhibition [11] | inhibition [12] | inhibition [13] | inhibition [14] | Activity [15] | inhibition [16] | inhibition [17] | inhibition [18] | inhibition [19] | inhibition [20] | inhibition [21] | inhibition [22]
